ChEMBL document CHEMBL2407062, “Synthesis and anticancer activities of 5,6,7-trimethoxy-N-phenyl(ethyl)-4-aminoquinazoline derivatives” (Eur J Med Chem, 2013)
The source made the active and inactive calls. The rule behind the calls is not given here.

What was measured:
PC-3 [1] = assay: Induction of apoptosis in human PC3 cells assessed as apoptotic rate at 30 uM after 24 hrs by annexin-V FITC and propidium iodide staining-based FACS flow cytometric analysis relative to control; type: functional
In short: (§1)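 PC3 cells (RPMI 1640 with 10% heat-inactivated FBS, 37 °C, 5% CO2) exposed to compound for 24, 48 or 72 h; 0.1% DMSO as negative control. Cells at 1 × 10⁶/mL washed twice in cold PBS, resuspended in binding buffer, stained with Annexin V-FITC and PI. Apoptosis ratio is early (Annexin+/PI−) plus late (Annexin+/PI+) apoptotic cells.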

PC-3 [2] = assay: Induction of apoptosis in human PC3 cells assessed as pycnosis at 10 uM after 48 hrs by AO/EB staining-based fluorescence microscopic analysis; type: functional, cell-based
In short: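 PC3 cells seeded at 5 × 10⁴ cells/mL on sterile coverslips. Medium replaced with fresh medium plus 10% FBS containing compound, treated 24–72 h. Coverslips inverted onto acridine orange/ethidium bromide stain ([…] as printed) and read by fluorescence microscopy. Live cells scored green, early apoptotic green-yellow, late apoptotic orange, necrotic orange without condensed chromatin.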

PC-3 [3] = assay: Induction of apoptosis in human PC3 cells assessed as apoptotic rate at 10 uM after 48 hrs by annexin-V FITC and propidium iodide staining-based FACS flow cytometric analysis relative to control; type: functional; in short: as §1
PC-3 [4] = assay: Induction of apoptosis in human PC3 cells assessed as apoptotic rate at 20 uM after 24 hrs by annexin-V FITC and propidium iodide staining-based FACS flow cytometric analysis relative to control; type: functional; in short: as §1
PC-3 [5] = assay: Induction of apoptosis in human PC3 cells assessed as apoptotic rate at 20 uM after 72 hrs by annexin-V FITC and propidium iodide staining-based FACS flow cytometric analysis relative to control; type: functional; in short: as §1
PC-3 [6] = assay: Induction of apoptosis in human PC3 cells assessed as apoptotic rate at 20 uM after 48 hrs by annexin-V FITC and propidium iodide staining-based FACS flow cytometric analysis relative to control; type: functional; in short: as §1
PC-3 [7] = assay: Induction of apoptosis in human PC3 cells assessed as compact nucleus at 10 uM after 72 hrs by Hoechst 33258 staining-based fluorescence microscopic analysis; type: functional, cell-based
In short: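 PC3 cells treated 72 h, then stained with Hoechst 33258 and viewed by fluorescence microscopy. DMSO served as negative control. Live nuclei scored as uniformly light blue; apoptotic nuclei bright blue with condensed chromatin and karyopyknosis.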

PC-3 [8] = assay: Induction of apoptosis in human PC3 cells assessed as apoptotic rate at 30 uM after 72 hrs by annexin-V FITC and propidium iodide staining-based FACS flow cytometric analysis relative to control; type: functional; in short: as §1
PC-3 [9] = assay: Induction of apoptosis in human PC3 cells assessed as apoptotic rate at 10 uM after 72 hrs by annexin-V FITC and propidium iodide staining-based FACS flow cytometric analysis relative to control; type: functional; in short: as §1
PC-3 [10] = assay: Induction of apoptosis in human PC3 cells assessed as apoptotic rate at 30 uM after 48 hrs by annexin-V FITC and propidium iodide staining-based FACS flow cytometric analysis relative to control; type: functional; in short: as §1
PC-3 [11] = assay: Induction of apoptosis in human PC3 cells assessed as apoptotic rate at 10 uM after 24 hrs by annexin-V FITC and propidium iodide staining-based FACS flow cytometric analysis relative to control; type: functional; in short: as §1
PC-3 [12] = assay: Induction of apoptosis in human PC3 cells assessed as apoptotic rate at 5 uM after 24 hrs by annexin-V FITC and propidium iodide staining-based FACS flow cytometric analysis relative to control; type: functional
In short: (§2)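 PC3 cells exposed to 1, 5 or 10 μM for 24, 48 or 72 h. Controls were 0.1% DMSO and HCPT 10 μM. Cells at 1 × 10⁶/mL washed twice with cold PBS, resuspended in binding buffer, stained with annexin V-FITC and PI. Apoptosis ratio is the sum of early (annexin+/PI−) and late (annexin+/PI+) fractions.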

PC-3 [13] = assay: Induction of necrosis in human PC3 cells at 10 uM after 72 hrs by AO/EB staining-based fluorescence microscopic analysis; type: cell-based; details: pc-3, 72 h
In short: (§3)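 PC3 cells seeded at 5 × 10⁴ cells/mL on cover slips, then given fresh medium with 10% FBS plus compound, 10 μM for 24–72 h. HCPT 10 μM positive control. Stained with AO/EB (100 μg/mL) and examined by fluorescence microscopy. Green: live; green-yellow: early apoptotic; orange fragments: late apoptotic; orange without condensed chromatin: necrotic.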

PC-3 [14] = assay: Induction of apoptosis in human PC3 cells assessed as DNA fragmentation at 10 uM by agarose gel electrophoretic analysis; type: functional, cell-based
In short: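 PC3 cells treated at 10 μM. Apoptotic DNA fragments extracted, run on agarose gel electrophoresis, stained with Gold View.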

PC-3 [15] = assay: Induction of apoptosis in human PC3 cells assessed as cell budding at 10 uM after 24 to 72 hrs by AO/EB staining-based fluorescence microscopic analysis; type: functional; in short: as §3
PC-3 [16] = assay: Growth inhibition of human PC3 cells after 72 hrs by MTT assay; type: functional, cell-based; details: PC-3, 72 h
In short: (§4)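 Cells in RPMI 1640 with 10% heat-inactivated FBS, 37 °C, 5% CO2. Seeded at 2 × 10³ cells per well. Compounds dissolved in DMSO, diluted in medium, tested at 1–100 μM for 72 h; 0.1% DMSO control. MTT read-out, absorbance at 595 nm. Mean ± SD of triplicate experiments. IC50 taken from the dose–response curve.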

PC-3 [17] = assay: Induction of apoptosis in human PC3 cells assessed as apoptotic rate at 5 uM after 48 hrs by annexin-V FITC and propidium iodide staining-based FACS flow cytometric analysis relative to control; type: functional; in short: as §2
Bcap37 [18] = assay: Growth inhibition of human Bcap37 cells at 10 uM after 72 hrs by MTT assay relative to control; type: functional; details: Homo sapiens, Bcap37, 72 h; read-out: GI; in short: as §4
PC-3 [19] = assay: Growth inhibition of human PC3 cells at 1 uM after 72 hrs by MTT assay relative to control; type: functional; details: Homo sapiens, PC-3, 72 h; read-out: GI; in short: as §4
Bcap37 [20] = assay: Growth inhibition of human Bcap37 cells after 72 hrs by MTT assay; type: functional, cell-based; details: Bcap37, 72 h; in short: as §4
PC-3 [21] = assay: Induction of apoptosis in human PC3 cells at 10 uM after 24 to 72 hrs by AO/EB staining-based fluorescence microscopic analysis; type: functional, cell-based; in short: as §3
PC-3 [22] = assay: Induction of apoptosis in human PC3 cells assessed as apoptotic rate at 5 uM after 72 hrs by annexin-V FITC and propidium iodide staining-based FACS flow cytometric analysis relative to control; type: functional; in short: as §2
PC-3 [23] = assay: Induction of apoptosis in human PC3 cells assessed as apoptotic rate at 1 uM after 72 hrs by annexin-V FITC and propidium iodide staining-based FACS flow cytometric analysis relative to control; type: functional; in short: as §2
PC-3 [24] = assay: Growth inhibition of human PC3 cells at 10 uM after 72 hrs by MTT assay relative to control; type: functional; details: Homo sapiens, PC-3, 72 h; read-out: GI; in short: as §4
PC-3 [25] = assay: Induction of apoptosis in human PC3 cells assessed as apoptotic rate at 1 to 10 uM by annexin-V FITC and propidium iodide staining-based FACS flow cytometric analysis; type: functional, cell-based; details: TDE = time-dependent effect; in short: as §2
PC-3 [26] = assay: Induction of apoptosis in human PC3 cells assessed as pycnosis at 10 uM after 24 to 72 hrs by AO/EB staining-based fluorescence microscopic analysis; type: functional, cell-based; in short: as §3
BGC-823 [27] = assay: Growth inhibition of human BGC823 cells at 1 uM after 72 hrs by MTT assay relative to control; type: functional; details: BGC-823, 72 h, read-out: GI; in short: as §4
PC-3 [28] = assay: Induction of apoptosis in human PC3 cells assessed as late apoptotic cells at 10 uM after 72 hrs by AO/EB staining-based fluorescence microscopic analysis; type: functional, cell-based; in short: as §3
Bcap37 [29] = assay: Growth inhibition of human Bcap37 cells at 1 uM after 72 hrs by MTT assay relative to control; type: functional; details: Homo sapiens, Bcap37, 72 h; read-out: GI; in short: as §4
PC-3 [30] = assay: Induction of apoptosis in human PC3 cells assessed as apoptotic cells at 10 uM after 72 hrs by Hoechst 33258 staining-based fluorescence microscopic analysis; type: functional, cell-based
In short: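 PC3 cells treated at 1 and 10 μM for 72 h, then stained with Hoechst 33258 and viewed by fluorescence microscopy. DMSO negative control; HCPT 10 μM for 72 h positive control. Bright blue condensed nuclei were scored as apoptotic.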

PC-3 [31] = assay: Induction of apoptosis in human PC3 cells assessed as membrane blebbing at 10 uM after 24 to 72 hrs by AO/EB staining-based fluorescence microscopic analysis; type: functional, cell-based; in short: as §3
PC-3 [32] = assay: Induction of apoptosis in human PC3 cells assessed as apoptotic rate at 1 uM after 24 hrs by annexin-V FITC and propidium iodide staining-based FACS flow cytometric analysis relative to control; type: functional; in short: as §2
PC-3 [33] = assay: Induction of apoptosis in human PC3 cells assessed as apoptotic rate at 1 uM after 48 hrs by annexin-V FITC and propidium iodide staining-based FACS flow cytometric analysis relative to control; type: functional; in short: as §2
BGC-823 [34] = assay: Growth inhibition of human BGC823 cells at 10 uM after 72 hrs by MTT assay relative to control; type: functional; details: BGC-823, 72 h, read-out: GI; in short: as §4
PC-3 [35] = assay: Induction of apoptosis in human PC3 cells assessed as apoptotic rate after 24 to 72 hrs by annexin-V FITC and propidium iodide staining-based FACS flow cytometric analysis; type: functional, cell-based; in short: as §2
BGC-823 [36] = assay: Growth inhibition of human BGC823 cells after 72 hrs by MTT assay; type: functional, cell-based; details: BGC-823, 72 h; in short: as §4
[37] = target: T1, Mitogen-activated protein kinase; ERK1/ERK2 (Homo sapiens) (UniProt P27361+P28482); assay: Inhibition of EGF-induced ERK1/2 phosphorylation in human PC3 cells at 10 uM incubated for 60 mins prior to EGF-treatment measured after 10 mins by Western blotting analysis; type: cell-based; details: PC-3
T1 sequence (P27361 whole entry, looked up): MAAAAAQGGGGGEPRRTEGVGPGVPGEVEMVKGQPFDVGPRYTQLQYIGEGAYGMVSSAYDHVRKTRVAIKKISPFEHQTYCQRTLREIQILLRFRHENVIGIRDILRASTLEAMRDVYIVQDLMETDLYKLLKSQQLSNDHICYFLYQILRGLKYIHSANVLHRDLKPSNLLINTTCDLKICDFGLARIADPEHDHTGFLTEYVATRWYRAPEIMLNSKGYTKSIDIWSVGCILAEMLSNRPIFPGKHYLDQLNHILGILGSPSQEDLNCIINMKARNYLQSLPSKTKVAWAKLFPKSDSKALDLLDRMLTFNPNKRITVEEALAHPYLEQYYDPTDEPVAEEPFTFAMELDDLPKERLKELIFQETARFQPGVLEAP
T1 sequence (P28482 whole entry, looked up): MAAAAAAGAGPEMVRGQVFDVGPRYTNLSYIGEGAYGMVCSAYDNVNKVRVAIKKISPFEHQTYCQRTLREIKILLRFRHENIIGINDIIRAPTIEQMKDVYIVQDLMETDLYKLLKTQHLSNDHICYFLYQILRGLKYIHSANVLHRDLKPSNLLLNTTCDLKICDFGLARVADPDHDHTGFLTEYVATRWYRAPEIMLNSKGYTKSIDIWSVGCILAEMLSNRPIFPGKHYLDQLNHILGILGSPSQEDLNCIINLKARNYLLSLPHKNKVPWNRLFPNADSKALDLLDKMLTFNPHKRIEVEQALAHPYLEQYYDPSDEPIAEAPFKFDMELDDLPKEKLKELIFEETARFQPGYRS
In short: (§5)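 PC3 cells grown 36–48 h in RPMI 1640 with 10% FBS at 37 °C, then serum-starved 24 h. Treated with compound for 60 min, then EGF 10 ng/mL for 10 min; quenched on ice. Cells washed with cold PBS and lysed in NP-40/SDS buffer with Na3VO4 and NaF. Run on 10% SDS-PAGE, PVDF blot probed for pERK1/2 with actin as loading control, ECL detection.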

[38] = target: T1, Mitogen-activated protein kinase; ERK1/ERK2 (Homo sapiens); assay: Inhibition of EGF-induced ERK1/2 phosphorylation in human PC3 cells at 1.28 uM incubated for 60 mins prior to EGF-treatment measured after 10 mins by Western blotting analysis; type: cell-based; details: PC-3; in short: as §5

CC[C@@]1(O)C(=O)OCc2c1cc1n(c2=O)Cc2cc3cc(O)ccc3nc2-1 [HYDROXYCAMPTOTHECIN]
Activity (PC-3 [1]): 11.9% | Activity (PC-3 [2]): Active | Activity (PC-3 [3]): 8.3% | Activity (PC-3 [4]): 7.4% | Activity (PC-3 [5]): 19.8% | Activity (PC-3 [6]): 11.9% | Activity (PC-3 [7]): Active | Activity (PC-3 [8]): 38.2% | Activity (PC-3 [9]): 17% | Activity (PC-3 [10]): 12.8% | Activity (PC-3 [11]): 5.7%

COc1cc2ncnc(NCCc3ccccc3F)c2c(OC)c1OC
Activity (PC-3 [12]): 8.2% | Activity (PC-3 [13]): Non-toxic | Activity (PC-3 [14]): Active | Activity (PC-3 [15]): Active | IC50 (PC-3 [16]): 6.2 µM | Activity (PC-3 [17]): 11.1% | Activity (PC-3 [3]): 16.4% | inhibition of growth at 10 µM (Bcap37 [18]): 90.4% | inhibition of growth at 1 µM (PC-3 [19]): 22.6% | IC50 (Bcap37 [20]): 3.1 µM | Activity (PC-3 [21]): Active | Activity (PC-3 [22]): 19.8% | Activity (PC-3 [23]): 11.6% | inhibition of growth at 10 µM (PC-3 [24]): 90.6% | Activity (PC-3 [25]): tde | Activity (PC-3 [26]): Active | inhibition of growth at 1 µM (BGC-823 [27]): 38.7% | Activity (PC-3 [9]): 31.8% | Activity (PC-3 [28]): Active | Activity (PC-3 [11]): 10.9% | inhibition of growth at 1 µM (Bcap37 [29]): 46.5% | Activity (PC-3 [30]): Active | Activity (PC-3 [31]): Active | Activity (PC-3 [32]): 5.1% | Activity (PC-3 [33]): 9.5% | inhibition of growth at 10 µM (BGC-823 [34]): 88.2% | Activity (PC-3 [35]): Dose-dependent effect | IC50 (BGC-823 [36]): 3.2 µM | inhibition [37]: Active | inhibition [38]: Active
